Bioassay records deposited in PubChem BioAssay by Broad Institute.
SR-BI HDL uptake: inhibitors of SR-BI mediated HDL lipid uptake, primary screen, ldlA[mSR-BI] cells, fluorescence, single point. Scavenger receptor class B member 1 (Mus musculus), Q61009. ldlA[mSR-BI] CHO cells, DiI-HDL uptake fluorescence, 3 h. inhibition, % at 12.5 µM. hit rate 0.96% among 320,000;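 active means mean replicate inhibition of at least 70% and a set share of replicates each scoring 70 or more; inconclusive means meets just one of the two criteria; inactive means fails both criteria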
Target sequence (Q61009 whole entry, looked up): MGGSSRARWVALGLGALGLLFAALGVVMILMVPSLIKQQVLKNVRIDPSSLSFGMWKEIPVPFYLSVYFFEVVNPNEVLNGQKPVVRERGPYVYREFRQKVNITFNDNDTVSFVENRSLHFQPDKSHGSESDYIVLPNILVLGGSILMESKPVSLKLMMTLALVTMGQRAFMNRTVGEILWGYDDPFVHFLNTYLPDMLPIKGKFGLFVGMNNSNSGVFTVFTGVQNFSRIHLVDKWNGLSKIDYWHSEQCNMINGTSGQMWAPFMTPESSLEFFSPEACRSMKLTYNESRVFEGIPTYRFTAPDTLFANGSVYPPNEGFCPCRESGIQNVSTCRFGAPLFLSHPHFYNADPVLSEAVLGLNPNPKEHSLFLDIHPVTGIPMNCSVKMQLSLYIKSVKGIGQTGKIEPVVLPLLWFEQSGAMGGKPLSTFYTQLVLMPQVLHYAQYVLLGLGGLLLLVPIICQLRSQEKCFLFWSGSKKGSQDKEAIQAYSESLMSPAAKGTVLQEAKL
PvdQ inh: P. aeruginosa PvdQ acylase inhibitors, primary screen, biochemical, fluorescence, plate reader and imaging, single point; purified PvdQ acylase; hit rate 0.063% among 340,000; inhibition, % at 10 µM; AID 488965, 2010; PvdQ acylase [Pseudomonas aeruginosa LESB58]; in the data active means inhibition above about 30%, passing the limit was not always enough; inconclusive means no clear call, values can overlap the other calls
XiGFP reactiv: activators of inactive X chromosome reactivation, primary screen, imaging, XiGFP fibroblasts, GFP high-content imaging, set 2. activation, % at 7.58 µM. hit rate 0.055% among 360,000. AID 743238, 2013. XiGFP mouse fibroblasts, % GFP-positive cells imaging, 3 d; cells co-treated with 5-aza-dC sensitizer; scaled so ellipticine positive control = 100%;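 active means mean normalized replicate activation at least 10% and every replicate at or above 10%; inconclusive means only one of the two criteria met; inactive means mean below 10% and not all replicates reach 10%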
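assay system = SV40-immortalized XiGFP fibroblast cells, line 68-5-11 | buffer or medium = DMEM plus 5-aza-dC sensitizer | doses = single-point pinned compound dosing | times = 3-day compound exposure, then 15 min fixation at room temperature | benchmarks = positive control ellipticine, 6 µM final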
dFosB activator: activators of delta FosB homodimer, primary screen, biochemical, fluorescence polarization, TAMRA-CDK5 oligo, single point. activation, % at 25 µM. hit rate 0.99% among 340,000. purified delta FosB; percent of positive-control signal above neutral wells;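 active means mean activation above about 17%, with every replicate also reaching it, limit read from the data, passing the limit was not always enough; inconclusive means only one of the two conditions met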
Ecoli rRNA inh: reduced GFP signal of wild-type E. coli, primary screen, bacterial rRNA inhibitor project, GFP/RFP fluorescence, OD600, single point. E. coli WT GFP vs humanized-ribosome RFP mutants, 24 h; active compounds read low; DMSO median 0, no signal -100. GFP signal change (wild-type ribosome), % (no concentration beside the values). hit rate 1.6% among 350,000. AID 720706, 2013;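 active means significant combined selectivity score with lowered wild-type GFP, culture density cut under 30%, mutant RFP and density less affected; inactive means any of these conditions unmet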
SR-BI DiI-HDL act: activators of SR-BI mediated DiI-HDL uptake, primary screen, ldlA[mSR-BI] CHO cells, DiI fluorescence | AID 504775, 2011 | 3 h; 100 = double the neutral-control signal | activation, % at 12.5 µM | hit rate 0.096% among 320,000;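 active means mean replicate activation of at least 60% and every replicate at or above 60%; inconclusive means mean or all-replicate condition met, but not both; inactive means mean below 60% and not all replicates reaching 60%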
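Test system: SR-BI-overexpressing, LDLR-lacking CHO cells. Measured by: DiI fluorescence, bottom read. Medium: Ham's F12 with 0.5% BSA, HEPES 25 mM, pH 7.4. Timing: 3 h uptake period with compound, 37 °C.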
HepG2 tox: cytotoxicity in HepG2 cells, dose response, cytotoxicity control, cell-based, CellTiter-Glo luminescence, cherry-pick, set 4. shares compounds with Ecoli rRNA inh. HepG2 viability, ATP luminescence, 72 h. activity change, negative = cytotoxicity, unspecified at 26 µM. 30 tested, under 10 active;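 active means compounds whose fitted half-maximal signal-loss concentration is at most twice their highest valid dose; inconclusive means flat curve with 30 to 70% signal loss, or poor fit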
AID977621: growth inhibition of wild-type GFP E. coli, dose response, H69 mutant RFP, cherry-pick. shares compounds with Ecoli rRNA inh. E. coli wild-type GFP strain growth, fluorescence, 24 h. activity change, negative = inhibition at 50 µM. 1,900 tested, under 10 active;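 active means Wild-type ribosome reporter drop at least double the humanized mutant ribosome reporter drop, growth loss under a set limit; inconclusive means no clear call, values can overlap the other calls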;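 further: wild-type GFP and H69 mutant RFP strains grown together 50/50 in each well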
AID977628: E. coli growth inhibition, wild-type GFP versus h24 humanized RFP strain, dose response, h24 mutant RFP vs wild-type GFP, cherry-pick; shares compounds with Ecoli rRNA inh; E. coli WT GFP strain growth, fluorescence, 24 h; activity change, negative = inhibition at 50 µM; 1,900 tested, under 10 active;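 active means compound lowering the normal-ribosome reporter at least twice as much as the humanized-ribosome reporter, growth loss under a set limit; inconclusive means no clear call, values can overlap the other calls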;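 further: wild-type GFP and h24 humanized RFP strains co-cultured 1 to 1 per well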
Each line names hits and unclear results; the compound was inactive in the other large screens (follow-up assays come after a bar, where shown). Hits are enriched below; roughly 2.6% of the tested compounds scored in any of these assays.

COc1ccc(C2NC(=O)NC(C)=C2C(=O)OCc2ccc3c(c2)OCO3)cc1OC (stereo not given)	none (no result: XiGFP reactiv, Ecoli rRNA inh)
CCc1cc(/C(Cc2ccc3ccccc3n2)=N\O)c(O)cc1O	none (no result: XiGFP reactiv, Ecoli rRNA inh)
CCOC(=O)c1ccc(NC(=O)COc2ccc(CNCCO)cc2OCC)cc1	Ecoli rRNA inh -23.6 | AID977621 inactive | AID977628 inactive
COc1cccc(NC2=Nc3cccc4cccc2c34)c1	Ecoli rRNA inh -34 | AID977621 inactive
Cc1ccc(S(=O)(=O)Nc2ccc3c(c2)C(=O)N([C@H](C)CO)C[C@H](C)[C@@H](CN(C)Cc2ccc4c(c2)OCO4)OCCCC[C@@H](C)O3)cc1	none (no result: SR-BI HDL uptake, PvdQ inh, dFosB activator, SR-BI DiI-HDL act)
C=CCSc1cc(C)nc2c(-c3ccccc3)c(C)nn12	Ecoli rRNA inh -38.0 | AID977621 inactive | AID977628 inactive
Cc1onc(-c2c(Cl)cccc2Cl)c1C(=O)N/N=C(\N)COc1ccc(Cl)cc1	none (no result: XiGFP reactiv, Ecoli rRNA inh)
CCOc1ccccc1NC(=O)CCC(=O)Nc1ccccc1OCC	none (no result: XiGFP reactiv, Ecoli rRNA inh)
COc1ccc(CC(=O)Nc2nccs2)cc1OC	none (no result: Ecoli rRNA inh)
C[C@H](CO)N1C[C@H](C)[C@H](CN(C)C(=O)Nc2ccc(F)cc2)OCc2cnnn2CCCC1=O	none (no result: SR-BI HDL uptake, PvdQ inh, dFosB activator, SR-BI DiI-HDL act)
COc1ccc(C(C(=O)NC2CCCCC2)N(C(=O)c2snc(C(N)=O)c2N)c2ccc(OC)cc2OC)cc1 (stereo not given)	dFosB activator inconclusive
CCCC(=O)Nc1nc(-c2ccc3c(c2)CCN3S(C)(=O)=O)cs1	none (no result: XiGFP reactiv, Ecoli rRNA inh)
CC(=O)Nc1ccc(S(=O)(=O)Nc2nc3ccc(C)cc3s2)cc1	none (no result: XiGFP reactiv)
COc1ccc(OCCn2c(N)nc3ccccc32)cc1	none
Cc1nn(-c2ccccc2)nc1C(=O)NN	none
Cc1cccc(OCCNc2ncccc2[N+](=O)[O-])c1	Ecoli rRNA inh -17 (no result: SR-BI HDL uptake, PvdQ inh, dFosB activator, SR-BI DiI-HDL act) | AID977621 inconclusive
O=c1[nH]nc(SCc2ccccc2)n1C1CC2C=CC1C2 (stereo not given)	Ecoli rRNA inh -35 | AID977621 inactive | AID977628 inconclusive
Cc1cc(C)nc(SCc2ccc([N+](=O)[O-])cc2)n1	none
O=C(Nc1cc(S(=O)(=O)N2CCCCC2)ccc1N1CCCCC1)C1CC1	Ecoli rRNA inh -20 (no result: SR-BI HDL uptake, SR-BI DiI-HDL act) | AID977621 inactive | AID977628 inactive
Cc1cc(C)cc(NC(=O)COC(=O)CC2CCCC2)c1	Ecoli rRNA inh -19 | AID977621 inactive | AID977628 inactive
CCN1C(=O)C(CC(=O)Nc2ccc(F)cc2)N(CCCN2CCN(c3ccc(F)cc3)CC2)C1=S (stereo not given)	Ecoli rRNA inh -53 | AID977621 inactive | AID977628 inconclusive
COCc1ccc(C(=O)N2CCCC(C(=O)c3ccc(Cl)cc3C)C2)o1 (stereo not given)	Ecoli rRNA inh -26 | AID977621 inactive | AID977628 inactive
CCOc1ccccc1NC(=O)c1ccc2ccccc2c1	Ecoli rRNA inh -25 | HepG2 tox inactive | AID977628 inconclusive
Cc1ccc(C)c(Nc2c([N+](=O)[O-])cc(C(=O)N3CC(=O)Nc4ccccc43)cc2[N+](=O)[O-])c1	SR-BI HDL uptake inconclusive (no result: XiGFP reactiv, Ecoli rRNA inh)
CCCC(=O)Nc1cccc(C(=O)Nc2ccccc2OCC)c1	Ecoli rRNA inh -27 (no result: SR-BI HDL uptake, PvdQ inh, dFosB activator, SR-BI DiI-HDL act) | AID977621 inactive | AID977628 inactive
O=C(c1ccsc1)N1CCCC(Nc2cccc(F)c2)C1 (stereo not given)	none
NS(=O)(=O)c1cc(C(=O)OCC(=O)Nc2ccccc2[N+](=O)[O-])ccc1Cl	Ecoli rRNA inh -19.7 | AID977628 inactive
CC(C)(C)N(Cc1ccccc1)C(=O)COC(=O)c1ccc([N+](=O)[O-])o1	none (no result: Ecoli rRNA inh)
CCOC(=O)CSc1nc(C)c2cc(C)c(C)cc2n1	none (no result: Ecoli rRNA inh)
CCOc1ccc(/C=C2\SC(=S)N(NS(=O)(=O)c3ccccc3)C2=O)cc1OC	none (no result: SR-BI HDL uptake, SR-BI DiI-HDL act)
CC(=O)c1cccc(NC(=O)c2csc3c2CCCCC3)c1	none
CN(Cc1ccccc1)C(=O)CSc1nc2c(c(C(F)(F)F)n1)CCc1ccccc1-2	none (no result: XiGFP reactiv, Ecoli rRNA inh)
CCCCCc1nnc(NC(=O)C2COc3ccccc3O2)s1 (stereo not given)	Ecoli rRNA inh -20 | AID977621 inactive | AID977628 inactive
CC(NC(=O)C12CC3CC(C)(CC(C)(C3)C1)C2)c1ccncc1 (stereo not given)	Ecoli rRNA inh -23.6 | AID977621 inactive | AID977628 inactive
C[n+]1ccccc1/C=C/c1cc(Br)ccc1O	Ecoli rRNA inh -21 | AID977628 inconclusive
O=C(COC(=O)C1CC2C=CC1C2)Nc1ccc([N+](=O)[O-])cc1 (stereo not given)	Ecoli rRNA inh -31 | AID977621 inactive | AID977628 inactive
C=CCNc1ccc2c(c1)OC[C@H](CC(C)C)NS2(=O)=O	Ecoli rRNA inh -23 (no result: SR-BI HDL uptake, PvdQ inh, dFosB activator, SR-BI DiI-HDL act) | AID977621 inconclusive
Cc1cccc(NC(=O)c2c(C)nn(-c3ccccc3)c2Cl)c1	Ecoli rRNA inh -35.5 | AID977621 inactive | AID977628 inactive
CCCCOc1ccc(-c2nnn(CCC(=O)N3CCOCC3)n2)cc1	Ecoli rRNA inh -22 (no result: XiGFP reactiv) | AID977621 inactive | AID977628 inactive
O=S1(=O)c2ccccc2C(O)(c2ccccc2)c2ccccc21	Ecoli rRNA inh -21.0 | AID977628 inconclusive
